{"source": "paper PMC10772668", "about": "(Clinical and Translational Science, 2023)", "key": {"RIPK1 [1]": {"molecular_target": "T1, RIPK1 (Homo sapiens, UniProt Q13546)", "T1 sequence (Q13546 1-671)": "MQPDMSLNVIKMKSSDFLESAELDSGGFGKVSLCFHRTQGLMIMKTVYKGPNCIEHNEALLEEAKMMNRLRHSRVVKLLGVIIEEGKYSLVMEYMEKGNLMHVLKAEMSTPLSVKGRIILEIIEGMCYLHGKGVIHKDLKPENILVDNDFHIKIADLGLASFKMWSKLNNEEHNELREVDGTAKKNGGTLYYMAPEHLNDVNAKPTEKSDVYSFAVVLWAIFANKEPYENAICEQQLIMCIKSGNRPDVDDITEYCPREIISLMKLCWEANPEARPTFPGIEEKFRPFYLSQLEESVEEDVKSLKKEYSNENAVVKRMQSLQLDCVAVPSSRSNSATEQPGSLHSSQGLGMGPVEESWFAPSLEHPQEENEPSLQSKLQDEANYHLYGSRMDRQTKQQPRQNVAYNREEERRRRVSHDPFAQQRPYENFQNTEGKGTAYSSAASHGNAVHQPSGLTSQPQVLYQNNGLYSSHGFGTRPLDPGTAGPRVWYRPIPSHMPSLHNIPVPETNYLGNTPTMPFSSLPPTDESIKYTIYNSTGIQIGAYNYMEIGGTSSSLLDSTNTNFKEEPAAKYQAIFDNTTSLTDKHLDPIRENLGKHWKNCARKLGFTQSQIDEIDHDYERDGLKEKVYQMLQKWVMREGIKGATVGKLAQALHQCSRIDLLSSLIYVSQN", "assay": "In vitro inhibition of RIPK1 activity in human PBMCs", "type": "cell-based"}, "RIPK1 [2]": {"molecular_target": "T1, RIPK1", "assay": "In vitro inhibition of RIPK1 activity in iPSC‐derived microglia", "type": "cell-based"}, "Plasma PK, SAD": {"assay": "Plasma PK, SAD", "type": "in vivo, human", "conditions": "for CL/F, geometric mean (%CV): fasting", "procedure,_shortened": "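Healthy adults received a single fasted oral capsule dose (10–40 mg) or placebo; fasting was overnight ≥8 h and 2 h post‑dose. Plasma was sampled predose, at 10 postdose times on day 1 and once each on days 2 and 3, and quantified by HPLC‑MS (LLOQ 1 ng/mL). Cmax, Tmax, AUClast, AUC, t1/2z, CL/F and Vz/F were computed. Dose proportionality was tested with a linear model.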"}, "Plasma PK, PK‐CSF": {"assay": "Plasma PK, PK‐CSF", "type": "in vivo, human", "conditions": "for CL/F, geometric mean (%CV): after breakfast; for Vd/F: both, human, plasma, oral", "procedure,_shortened": "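Open‑label part: single oral 10 or 40 mg dose given about 30 min after breakfast. Plasma was collected predose and at 10 postdose times, one of them coinciding with lumbar‑puncture CSF sampling. Drug was quantified by validated HPLC‑MS (LLOQ 1 ng/mL). CL/F and Vz/F were derived from plasma concentration‑time data and summarised per dose group.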"}, "Plasma PK, MAD": {"assay": "Plasma PK, MAD", "type": "in vivo, human", "conditions": "for half-life: T 1/2z; for Tmax: T max, median (range)", "procedure,_shortened": "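Oral capsules were given for 14 days (q.d. or b.i.d.) after an overnight fast of ≥8 h, with 2 h fasting post‑dose. Plasma was sampled predose and at 10–11 postdose times on days 1 and 14, predose on days 2, 3, 5, 7 and 11, and once on days 15–17. Quantification was by HPLC‑MS (LLOQ 1 ng/mL). AUCtau used tau 12 h (b.i.d.) or 24 h (q.d.). Accumulation was assessed by a linear model on log ratio and steady state by a nonlinear model on Ctrough.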"}, "RIPK1 [3]": {"molecular_target": "T1, RIPK1", "assay": "pS166‐RIPK1 inhibition in PBMC lysates, SAD", "type": "in vivo", "conditions": "SAD all dose groups, from 1 h to at least 5 h postdose", "procedure,_shortened": "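After a single fasted oral dose or placebo, blood was collected predose, at 1, 3, 5 and 8 h on day 1, and at 24 h. PBMCs were isolated and autophosphorylated RIPK1 (pS166) quantified in lysates. Percent change from baseline was summarised descriptively as median (Q1–Q3) by dose group and timepoint.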"}, "RIPK1 [4]": {"molecular_target": "T1, RIPK1", "assay": "pS166‐RIPK1 inhibition in PBMC lysates, MAD", "type": "in vivo", "conditions": "MAD all dose groups", "procedure,_shortened": "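Blood was drawn predose on day −1 or 1, on day 7, on day 14 predose and 1, 3, 5 and 8 h postdose, and once on days 15 and 16. Subjects received 14‑day oral q.d./b.i.d. dosing or placebo. PBMCs were isolated and pS166‑RIPK1 measured in lysates. Percent change from baseline was summarised as median (Q1–Q3) per dose group and time.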"}, "Safety, TEAEs, SAD": {"assay": "Safety, TEAEs, SAD", "type": "in vivo, human", "conditions": "SAD 10 mg (n = 6)", "procedure,_shortened": "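Safety population: all participants exposed to study drug, followed from first dose to the end‑of‑study visit. Assessments covered physical and neurological exams, AEs, SAEs and AESIs (seizure, ALT ≥2×ULN, QTc ≥500 ms, pregnancy, overdose). Lab, vital‑sign and 12‑lead/Holter ECG abnormalities were also recorded. Coding used MedDRA 23.1 (part 1) or 24.0 (part 2), with severity graded 1–4 per FDA guidance. Counts were summarised per dose group, with placebo pooled.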"}, "[5]": {"conditions": "both, human, plasma, oral, 10 mg"}, "[6]": {"conditions": "both, human, plasma, oral, 20 mg"}, "[7]": {"conditions": "both, human, plasma, oral, 30 mg"}, "[8]": {"conditions": "both, human, plasma, oral, 40 mg"}}, "data": [{"compound": "CC(C)(C(=O)N1CCOc2c(C#N)cncc2C1)C(F)F", "note": "[SAR443820]", "values": [{"measurement": "IC50", "setting": "RIPK1 [1]", "value": 3.16, "unit": "nM"}, {"measurement": "IC50", "setting": "RIPK1 [2]", "value": 1.6, "unit": "nM"}, {"measurement": "CL/F, geometric mean (%CV)", "setting": "Plasma PK, SAD; SAD 10 mg single dose", "value": "8.56 (37.8) L/h"}, {"measurement": "CL/F, geometric mean (%CV)", "setting": "Plasma PK, SAD; SAD 20 mg single dose", "value": "8.28 (21.4) L/h"}, {"measurement": "CL/F, geometric mean (%CV)", "setting": "Plasma PK, SAD; SAD 30 mg single dose", "value": "12.3 (44.7) L/h"}, {"measurement": "CL/F, geometric mean (%CV)", "setting": "Plasma PK, SAD; SAD 40 mg single dose", "value": "7.72 (36.1) L/h"}, {"measurement": "Dose proportionality of exposure", "setting": "Plasma PK, SAD; SAD between 10 mg and 40 mg", "value": "no major deviation from dose proportionality"}, {"measurement": "Tmax", "setting": "Plasma PK, SAD; both, human, plasma, oral", "value": "1 to 1.5", "unit": "h"}, {"measurement": "half-life", "setting": "Plasma PK, SAD; both, human, plasma, oral", "value": "5.7 to 8", "unit": "h"}, {"measurement": "AUC(0-t)", "setting": "Plasma PK, SAD; [5]", "value": 1120, "unit": "ng·h/mL"}, {"measurement": "Vd/F", "setting": "Plasma PK, SAD; [5]", "value": 98.4, "unit": "L"}, {"measurement": "half-life", "setting": "Plasma PK, SAD; [5]", "value": 7.97, "unit": "h"}, {"measurement": "Cmax", "setting": "Plasma PK, SAD; [6]", "value": 241, "unit": "ng/mL"}, {"measurement": "Tmax", "setting": "Plasma PK, SAD; [6]", "value": 1.5, "unit": "h"}, {"measurement": "Vd/F", "setting": "Plasma PK, SAD; [6]", "value": 89.4, "unit": "L"}, {"measurement": "half-life", "setting": "Plasma PK, SAD; [6]", "value": 7.48, "unit": "h"}, {"measurement": "Tmax", "setting": "Plasma PK, SAD; [7]", "value": 1, "unit": "h"}, {"measurement": "Vd/F", "setting": "Plasma PK, SAD; [7]", "value": 101, "unit": "L"}, {"measurement": "half-life", "setting": "Plasma PK, SAD; [7]", "value": 5.7, "unit": "h"}, {"measurement": "Tmax", "setting": "Plasma PK, SAD; [8]", "value": 1.5, "unit": "h"}, {"measurement": "Vd/F", "setting": "Plasma PK, SAD; [8]", "value": 70.1, "unit": "L"}, {"measurement": "half-life", "setting": "Plasma PK, SAD; [8]", "value": 6.29, "unit": "h"}, {"measurement": "CL/F, geometric mean (%CV)", "setting": "Plasma PK, PK‐CSF; PK‐CSF 10 mg single dose", "value": "7.27 (29.7) L/h"}, {"measurement": "CL/F, geometric mean (%CV)", "setting": "Plasma PK, PK‐CSF; PK‐CSF 40 mg single dose", "value": "8.43 (34.2) L/h"}, {"measurement": "Vd/F", "setting": "Plasma PK, PK‐CSF; 10 mg", "value": 83.6, "unit": "L"}, {"measurement": "Vd/F", "setting": "Plasma PK, PK‐CSF; 40 mg", "value": 97.7, "unit": "L"}, {"measurement": "Food effect on absorption", "setting": "Plasma PK, PK‐CSF; capsule in fed conditions vs fasted", "value": "no evidence that the extent of absorption was impacted by food"}, {"measurement": "CLss/F, geometric mean (%CV)", "setting": "Plasma PK, MAD; MAD 10 mg q.d., day 14", "value": "7.08 (25.9) L/h"}, {"measurement": "CLss/F, geometric mean (%CV)", "setting": "Plasma PK, MAD; MAD 15 mg b.i.d., day 14", "value": "9.16 (30.0) L/h"}, {"measurement": "CLss/F, geometric mean (%CV)", "setting": "Plasma PK, MAD; MAD 20 mg b.i.d., day 14", "value": "9.27 (24.9) L/h"}, {"measurement": "CLss/F, geometric mean (%CV)", "setting": "Plasma PK, MAD; MAD 20 mg q.d., day 14", "value": "9.40 (22.2) L/h"}, {"measurement": "Overall accumulation, C max and AUCtau", "setting": "Plasma PK, MAD; b.i.d. cohorts, day 14 vs day 1", "value": "around 1.5 fold"}, {"measurement": "Cmax", "setting": "Plasma PK, MAD; both, human, plasma, oral, 10 mg, C max, geometric mean (%CV), MAD 10 mg q.d., day 14", "value": 158, "unit": "ng/mL"}, {"measurement": "half-life", "setting": "Plasma PK, MAD; both, human, plasma, oral, 10 mg, geometric mean (%CV), MAD 10 mg q.d., day 14", "value": 8.87, "unit": "h"}, {"measurement": "Tmax", "setting": "Plasma PK, MAD; both, human, plasma, oral, 10 mg, MAD 10 mg q.d., day 14", "value": 1, "unit": "h"}, {"measurement": "half-life", "setting": "Plasma PK, MAD; both, human, plasma, oral, 15 mg, geometric mean (%CV), MAD 15 mg b.i.d., day 14", "value": 7.21, "unit": "h"}, {"measurement": "Tmax", "setting": "Plasma PK, MAD; both, human, plasma, oral, 15 mg, MAD 15 mg b.i.d., day 1", "value": 1, "unit": "h"}, {"measurement": "Tmax", "setting": "Plasma PK, MAD; both, human, plasma, oral, 15 mg, MAD 15 mg b.i.d., day 14", "value": 1, "unit": "h"}, {"measurement": "half-life", "setting": "Plasma PK, MAD; both, human, plasma, oral, 20 mg, geometric mean (%CV), MAD 20 mg b.i.d., day 14", "value": 7.37, "unit": "h"}, {"measurement": "half-life", "setting": "Plasma PK, MAD; both, human, plasma, oral, 20 mg, geometric mean (%CV), MAD 20 mg q.d., day 14", "value": 8.53, "unit": "h"}, {"measurement": "Tmax", "setting": "Plasma PK, MAD; both, human, plasma, oral, 20 mg, MAD 20 mg b.i.d., day 14", "value": 1, "unit": "h"}, {"measurement": "Tmax", "setting": "Plasma PK, MAD; both, human, plasma, oral, 20 mg, MAD 20 mg q.d., day 14", "value": 2, "unit": "h"}, {"measurement": "Median pS166‐RIPK1 inhibition in PBMC lysates", "setting": "RIPK1 [3]", "value": "greater than 80%"}, {"measurement": "pS166‐RIPK1 inhibition in PBMC lysates", "setting": "RIPK1 [4]; 48 h post last dosing", "value": "less inhibition of RIPK1 phosphorylation"}, {"measurement": "pS166‐RIPK1 inhibition in PBMC lysates", "setting": "RIPK1 [4]; day 14, up to 24 h post last morning dosing", "value": "greater than 80%"}, {"measurement": "Any TEAE, n (%)", "setting": "Safety, TEAEs, SAD", "value": "2 (33.3) n (%)"}]}]}
